In ChEMBL document CHEMBL4622968, “Discovery of [1,2,4]triazolo[4,3-a]pyridines as potent Smoothened inhibitors targeting the Hedgehog pathway with improved antitumor activity in vivo” (Bioorg Med Chem, 2020):

Legend:
Type in all cases: functional
MDA-MB-468 [1] = test: Induction of apoptosis in human MDA-MB-468 cells assessed as necrotic cells at 28 uM incubated for 48 hrs by annexin-V-FITC staining based flow cytometric method (reference value: 1.52 %)
MDA-MB-468 [2] = test: Induction of cell cycle arrest in human MDA-MB-468 cells assessed as cell accumulation at G0/G1 phase at 28 uM incubated for 48 hrs by propidium iodide staining-based flow cytometric analysis (reference value: 38.94 %)
Method in brief: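 Cells were seeded at 1.2×10^5 per well and treated for 48 h (MDA-MB-468: 14, 28, 56 μM). Cells were fixed in 75% ethanol at −20 °C overnight, stained with PI and analysed by flow cytometry. Mean ± S.D. of three independent experiments versus DMSO.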

MDA-MB-468 [3] = test: Induction of apoptosis in human MDA-MB-468 cells assessed as live cells at 14 uM incubated for 48 hrs by annexin-V-FITC staining based flow cytometric method (reference value: 98.5 %)
MDA-MB-468 [4] = test: Induction of apoptosis in human MDA-MB-468 cells assessed as live cells at 56 uM incubated for 48 hrs by annexin-V-FITC staining based flow cytometric method (reference value: 98.5 %)

O=C(Nc1ccc(Cl)c(-c2nnc3c(Cl)cccn23)c1)c1ccc(Cl)nc1Cl showed an Activity (MDA-MB-468 [1]) of 9.86%, an Activity (MDA-MB-468 [2]) of 29.86% and an Activity (MDA-MB-468 [3]) of 74.84%. The Activity (MDA-MB-468 [4]) was 60.3%.
